Screening results (PubChem BioAssay)
Only some compounds are listed: those with a hit (about 2.5% of all), similar ones and a draw of the others.
PglD DTNB: blocks C. jejuni PglD acetyltransferase activity; purified PglD enzyme, DTNB colorimetric CoA detection; inhibition, % at 12.5 µM; 0.098% of 360,000 active; AID 602405; in the data active means inhibition above about 16%, passing the limit was not always enough
ERAP1 HTS inh: inhibitors of human ERAP1 aminopeptidase | Q9NZ08 | 0.15% of 340,000 active | inhibition, % at 10.7 µM | recombinant ERAP1, Leu-AMC fluorescence, 60 min;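 active means mean replicate inhibition of at least 30%, or all replicates individually reaching that 30% level; inactive means mean below 30% and not every replicate reaching it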;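 further: 0% = neutral control wells and 100% = L-leucinethiol positive control wells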
Target sequence (Q9NZ08 whole entry, looked up): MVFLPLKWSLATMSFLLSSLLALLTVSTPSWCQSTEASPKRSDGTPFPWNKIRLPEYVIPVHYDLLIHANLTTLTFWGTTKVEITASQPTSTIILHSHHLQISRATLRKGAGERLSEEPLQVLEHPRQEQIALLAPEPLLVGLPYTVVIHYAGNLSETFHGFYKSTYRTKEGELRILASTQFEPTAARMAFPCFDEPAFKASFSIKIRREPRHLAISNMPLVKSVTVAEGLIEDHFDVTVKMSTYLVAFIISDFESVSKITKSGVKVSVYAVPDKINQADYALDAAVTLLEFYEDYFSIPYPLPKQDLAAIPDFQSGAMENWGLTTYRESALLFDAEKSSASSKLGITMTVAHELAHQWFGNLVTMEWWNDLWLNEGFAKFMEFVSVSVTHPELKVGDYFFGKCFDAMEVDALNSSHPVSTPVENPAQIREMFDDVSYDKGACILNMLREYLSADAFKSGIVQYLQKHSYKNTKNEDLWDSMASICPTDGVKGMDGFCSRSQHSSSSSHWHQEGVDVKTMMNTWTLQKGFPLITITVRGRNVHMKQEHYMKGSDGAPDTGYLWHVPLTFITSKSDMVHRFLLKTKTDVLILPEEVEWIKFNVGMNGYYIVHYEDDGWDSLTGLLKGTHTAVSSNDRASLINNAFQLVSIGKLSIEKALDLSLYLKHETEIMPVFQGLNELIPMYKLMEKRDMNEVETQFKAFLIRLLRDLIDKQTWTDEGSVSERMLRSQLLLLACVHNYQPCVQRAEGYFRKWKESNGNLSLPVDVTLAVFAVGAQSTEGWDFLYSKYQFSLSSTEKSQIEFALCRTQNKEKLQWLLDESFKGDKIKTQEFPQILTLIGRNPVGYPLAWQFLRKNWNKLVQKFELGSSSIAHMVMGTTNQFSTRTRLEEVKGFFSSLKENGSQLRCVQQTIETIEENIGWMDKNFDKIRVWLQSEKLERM
SIRT5 inh: inhibitors of human sirtuin-5 desuccinylase | Purified SirT5, succinyl-peptide AMC, trypsin-coupled fluorescence | inhibition, % at 15 µM | AID 652115 | Q9NXA8 | 1.1% of 330,000 active; in the data active means inhibition above about 15%
E-selectin induc: induces E-selectin expression in human endothelial cells | 0.37% of 260,000 active | P16581 | activation, % at 7.58 µM | HUVEC E-selectin immunofluorescence imaging; normalized: neutral wells 0, TNF-alpha wells 100;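 active means mean E-selectin-positive cell signal at least 10% of the positive control, reached in at least 60% of replicates, without over 20% cell loss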
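Assay system: HUVEC primary endothelial cells. Input: 3,000 HUVEC seeded per well. Doses: one compound dose added by pin transfer. Read-out basis: % PE-positive cells. Benchmarks: TNF-alpha high, DMSO low. Detection: immunofluorescence imaging. Buffer or medium: EGM-2, gelatin.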
DENV2 CPE: inhibitors of DENV2 cytopathic effect; AID 651640; CPE inhibition, % at 9.99 µM; DENV2-infected cells, cytopathic effect rescue, plate reader; 1.7% of 350,000 active; in the data active means CPE inhibition above about 20%, passing the limit was not always enough; tested in BHK-21 cells;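 further: 0% = median of neutral control wells and 100% = median of positive control wells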
* = called active by the depositor; ? = inconclusive; nt = not tested or not shown.

SMILES	PglD DTNB	ERAP1 HTS inh	SIRT5 inh	E-selectin induc	DENV2 CPE
CCOc1c(O)ccc(C2NC(=O)N(C)C(C)=C2C(=O)OC)c1[N+](=O)[O-] (stereo unspecified)	nt	-2	0	nt	-5
O=C(Nc1ccccc1F)N1CC(=O)N2[C@H](C1)[C@@H](c1ccc(C#CC3CCCC3)cc1)[C@@H]2CO	nt	nt	19*	0	2
CC(=O)N(C)C[C@H]1[C@H](c2ccc(-c3ccc(F)cc3)cc2)[C@@H](CO)N1C(C)=O	7	4	2	0	33*
CCCC#Cc1ccc2c(c1)O[C@H](CN(C)C(=O)c1cnccn1)[C@H](C)CN([C@H](C)CO)S2(=O)=O	0	0	-5	0	-6
C[C@H](CO)N1C[C@H](C)[C@H](CN(C)CC2CCCCC2)Oc2ccc(NC(=O)Nc3ccc4c(c3)OCO4)cc2C1=O	0	-4	8	349*	-15
C[C@H](CO)N1C[C@H](C)[C@H](CN(C)C(=O)CCCN(C)C)OCCCC[C@H](C)Oc2ccc(NS(=O)(=O)c3ccc(Cl)cc3)cc2C1=O	0	-1	-6	0	41*
CCCNC(=O)Nc1ccc2c(c1)OC[C@H](C)N(Cc1ccc(-c3ccccn3)cc1)C[C@@H](C)[C@H](OC)CN(C)C2=O	1	-2	nt	0	25*
C/C(N)=C(/C#N)C(=O)CSc1nc2ccccc2c(=O)n1Cc1ccc(F)cc1	-5	-3	-6	nt	-2
O=C(C[C@@H]1CC[C@@H](NC(=O)C2CCC2)[C@@H](CO)O1)NCc1ccccc1Cl	1	1	-5	-2	-4
N#C/C=C1/NC(=O)c2ccccc2S1	-5	nt	nt	nt	nt
COc1ccccc1S(=O)(=O)N(C)C[C@@H]1OCc2ccccc2-c2c(n(C)c3ccccc23)C(=O)N([C@H](C)CO)C[C@H]1C	-1	-3	3	6	?
Cc1ccccc1S(=O)(=O)N1CC[C@@H]2[C@@H](CO)N(C)c3ccc(-c4ccccc4)cc3[C@@H]21	2	-1	nt	0	-1
COc1ccc(SC[C@H](C)CN2CC[C@H](NC(=O)OCc3ccccc3)CCC2=O)cc1	4	-5	-3	0	-1
Cc1noc(C)c1NC(=O)N(C)C[C@H]1OCCCC[C@H](C)Oc2ccc(NS(=O)(=O)c3c(C)noc3C)cc2C(=O)N([C@H](C)CO)C[C@@H]1C	-1	0	-1	0	34*
COc1ccc(CCNC(=O)CSc2ccc(-c3ccco3)nn2)cc1	nt	-3	-3	0	-5
CC(C)CC1NC(=O)c2ccccc2-n2c1nc1cc(F)ccc1c2=O (stereo unspecified)	nt	3	-4	0	9
COCCN(CC(=O)Nc1cccc(C)c1C)C(=O)CN1C(=O)NC2(CCCCC2)C1=O	nt	45*	-4	0	-1
CCNC(=O)Nc1ccc2c(c1)C(=O)N(C)[C@H]1CC[C@H](CC(=O)NCCN3CCCC3)O[C@H]1CO2	-2	nt	nt	0	-5
COc1ccc(S(=O)(=O)Nc2cccc(-c3ccc4nncn4n3)c2)c(OC)c1	0	3	1	0	1
CC(O)C(=O)N/N=C/c1ccccc1C(=O)O (stereo unspecified)	5	1	-4	375*	-1
COC(=O)C1=C(C)N(Cc2ccccc2C(F)(F)F)C(=NCc2ccc3c(c2)OCO3)NC1c1ccc(F)cc1 (stereo unspecified)	nt	5	0	0	-3
O=C1CCC(=O)N1c1nc2nc(-c3ccccc3)cc(=O)n2[nH]1	-3	nt	nt	nt	nt
c1ccc(-c2cc3ccccc3[nH]2)cc1	1	-1	-3	0	27*
CS(=O)(=O)N(CC(=O)N1CCCC1)c1cccc(F)c1	-12	2	101*	nt	-1
CC1(C(=O)Nc2cccc(C(F)(F)F)c2)Cc2c(-c3cccc(C(N)=O)c3)ccnc2O1 (stereo unspecified)	-1	-5	-4	0	-2
SMILES	PglD DTNB	ERAP1 HTS inh	SIRT5 inh	E-selectin induc	DENV2 CPE
Cc1cc(C(=O)N/N=C/C=C/c2ccc([N+](=O)[O-])cc2)n[nH]1	nt	7	-2	54*	-9
CO[C@@H]1CN(C)C(=O)c2ccc(NC(=O)c3cccc(F)c3)cc2OC[C@H](C)N(C(C)=O)C[C@@H]1C	-1	0	-2	0	34*
COC(=O)CCc1c(C)c(C(=O)c2cccc(OC)c2OC)c2ccccn12	1	4	-5	5	8
CC(C)NC(=O)N1[C@H](CN(C)C(=O)c2ccccc2)[C@@H](c2ccccc2)[C@@H]1CO	-1	-2	18*	0	5
COCC(=O)N1CC[C@@H]2[C@H](CO)Nc3ccc(-c4cccc(C#N)c4)cc3[C@@H]21	0	2	-1	0	44*
Cc1cccc(Nc2nnc(SCC(=O)c3c(N)n(C4CC4)c(=O)[nH]c3=O)s2)c1	4	2	16*	nt	3
COc1cccc(CN(C)C[C@@H]2OCc3ccccc3-c3c(n(C)c4ccccc34)C(=O)N([C@H](C)CO)C[C@H]2C)c1	nt	0	29*	0	12
C[C@@H]1CCCCO[C@@H](CN(C)Cc2ccccc2)[C@@H](C)CN([C@@H](C)CO)C(=O)c2cc(NS(=O)(=O)c3ccc(F)cc3)ccc2O1	1	-1	4	nt	-1
C[C@@H]1CN([C@H](C)CO)C(=O)c2cc(NC(=O)CCC(F)(F)F)ccc2O[C@@H]1CN(C)Cc1ccc(C(F)(F)F)cc1	-2	1	10	52*	2
COCCNC(=O)CCC1CCN(Cc2ccc(-c3ccccc3)cc2)CC1	-3	0	12	nt	48*
O=C(Cc1cccnc1)N1CC2(C1)[C@H](c1ccccc1)[C@@H](CO)N2C(=O)C1CCCC1	nt	0	-10	0	-1
COc1ccc(NS(=O)(=O)c2cccs2)cn1	nt	-6	-1	-2	24*
CC(C)n1cc(CN2CCCC(CNS(=O)(=O)c3cccc4cccnc34)C2)cn1 (stereo unspecified)	7	0	1	-1	22*
C[C@@H]1CN([C@H](C)CO)C(=O)c2cc(NC(=O)Nc3ccc(C(F)(F)F)cc3)ccc2O[C@@H](C)CCCCO[C@H]1CN(C)Cc1ccccc1	0	-1	5	0	-11
C[C@@H]1CN([C@H](C)CO)C(=O)Cc2cc(NC(=O)CCCN(C)C)ccc2O[C@H]1CN(C)C	37	1	-2	1	16
O=C(C[C@H]1C[C@@H]2c3cc(NC(=O)Nc4ccccc4F)ccc3O[C@@H]2[C@@H](CO)O1)NCc1ccc(Oc2ccccc2)cc1	2	3	18*	0	-8
COCC(=O)N1[C@H](CO)[C@H](c2ccccc2)C12CN(C(=O)Nc1ccccc1F)C2	nt	-1	0	0	36*
CCOC(=O)c1c(N)c2cc([N+](=O)[O-])cnc2n1C	6	1	-2	1	3
COc1ccc(NC(=O)Nc2ccc3c(c2)C(=O)N([C@H](C)CO)C[C@H](C)[C@@H](CN(C)Cc2ccc4c(c2)OCO4)O3)cc1	1	-1	16*	-2	2
CCCCCSc1nnc(N)s1	nt	2	-4	nt	32*
